Activity calls are given as the source filed them.
Legend:
SGC-7901 [1] = test: Displacement of EBI from beta-tubulin in human SGC-7901 cells assessed as reduction in tubulin adduct formation incubated for 2 hrs followed by EBI addition and measured after 2 hrs by Western blot analysis; type: cell-based; details: dose 0.25-2.5 µM, time 4.0 hrs
Method in brief: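 EBI competition assay. […] EBI was then added at […] as printed for another 2 h. Harvested cells were immunoblotted with anti-β-tubulin antibody to detect β-tubulin and the alkylated β-tubulin adduct.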

SGC-7901 [2] = test: Activation of Hippo signaling pathway in human SGC-7901 cells assessed as downregulation of TEAD at 20 to 60 nM incubated for 48 hrs by Western blot analysis; type: cell-based; details: filed as activator, dose 20-60 nM
Method in brief: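 Western blot on gastric cancer cells exposed to compound or DMSO at 20, 40 and 60 nM for 48 h. Cells were lysed, then the denatured lysates were separated by SDS-PAGE and transferred to PVDF. Membranes were blocked and probed with primary and then secondary antibodies. Hippo pathway proteins were detected.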

MGC-803 [3] = test: Induction of apoptosis in human MGC-803 cells assessed as downregulation of XIAP at 20 to 60 nM incubated for 48 hrs by Western blot analysis; type: functional, cell-based; details: dose 20-60 nM
Method in brief: (§1)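 Western blot on MGC-803 and SGC-7901 cells given 20, 40 and 60 nM compound or DMSO for 48 h. Denatured lysates were run on SDS-PAGE and transferred to PVDF, then probed with primary and secondary antibodies to detect apoptosis-related proteins.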

MGC-803 [4] = test: Inhibition of colony formation in human MGC-803 cells at 20 to 60 nM incubated for 7 days by crystal violet staining based assay; type: functional, cell-based; details: dose 20-60 nM, time 7.0 day
Method in brief: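 Cells maintained in RPMI-1640 with 10% FBS at 37 °C, 5% CO2; incubated with 20, 40 and 60 nM for 7 days before colony counting.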

MGC-803 [5] = test: Induction of apoptosis in human MGC-803 cells assessed as downregulation of c-IAP1 at 20 to 60 nM incubated for 48 hrs by Western blot analysis; type: functional, cell-based; details: dose 20-60 nM; method in brief: as §1
SGC-7901 [6] = test: Induction of apoptosis in human SGC-7901 cells assessed as downregulation of Bcl-xl at 20 to 60 nM incubated for 48 hrs by Western blot analysis; type: functional, cell-based; details: dose 20-60 nM; method in brief: as §1

COc1ccc(CN(C(=O)CSc2nc3ccccc3s2)c2cc(OC)c(OC)c(OC)c2)cc1O
active: inhibition (SGC-7901 [1]) Dose-dependent effect | Activity (SGC-7901 [2]) | Activity (MGC-803 [3]) | Activity (MGC-803 [4]) | Activity (MGC-803 [5]) | Activity (SGC-7901 [6])
